Data: ChEMBL document CHEMBL1131071, “Design and synthesis of brefeldin A sulfide derivatives as prodrug candidates with enhanced aqueous solubilities” (1998)

What was measured:
Assay type in all cases: functional
Settings in all cases: Homo sapiens
UACC-62 = assay: Cytotoxicity against melanoma UACC-62 cancer cell cultures.
How it was run: (§1)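 Human cancer cell lines from a panel of about 55, incubated with compound for 72 h (3-day incubation). Values are single determinations or, where given with population standard deviation, two determinations.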

DU-145 = assay: Cytotoxicity against prostate DU-145 cancer cell cultures.; how it was run: as §1
MDA-MB-435 = assay: Cytotoxicity against breast MDA-MB-435 cancer cell cultures.; how it was run: as §1
HCT-116 = assay: Cytotoxicity against colon HCT116 cancer cell cultures.; how it was run: as §1
HOP-62 = assay: Cytotoxicity against lung HOP-62 cancer cell cultures.; how it was run: as §1
OVCAR-3 = assay: Cytotoxicity against ovarian OVCAR-3 cancer cell cultures.; how it was run: as §1
SF-539 = assay: Cytotoxicity against CNS SF-539 cancer cell cultures.; how it was run: as §1
SN12C = assay: Cytotoxicity against renal SN12C cancer cell cultures.; how it was run: as §1

Structure (SMILES)	GI50 (UACC-62)	GI50 (DU-145)	GI50 (MDA-MB-435)	GI50 (HCT-116)	GI50 (HOP-62)	GI50 (OVCAR-3)	GI50 (SF-539)	GI50 (SN12C)
C[C@H]1CCC/C=C/[C@@H]2C[C@H](O)C[C@H]2[C@H](O)[C@H](SCC(=O)O)CC(=O)O1	33 µM	38 µM	42 µM	23 µM	30 µM	30 µM	34 µM	39 µM
COC(=O)CS[C@@H]1CC(=O)O[C@@H](C)CCC/C=C/[C@@H]2C[C@H](O)C[C@H]2[C@@H]1O	6.8 µM	30 µM	30 µM	19 µM	28 µM	27 µM	24 µM	32 µM
COC(=O)CS(=O)(=O)[C@@H]1CC(=O)O[C@@H](C)CCC/C=C/[C@@H]2C[C@H](O)C[C@H]2[C@@H]1O	5 µM	6 µM	5.5 µM	3.7 µM	5.1 µM	3.2 µM		3.3 µM
COc1ccc(S[C@@H]2CC(=O)O[C@@H](C)CCC/C=C/[C@@H]3C[C@H](O)C[C@H]3[C@@H]2O)cc1	29 µM	36 µM	19 µM	33 µM	24 µM	22 µM	26 µM	30 µM
C[C@H]1CCC/C=C/[C@@H]2C[C@H](O)C[C@H]2[C@H](O)[C@H](SCC(O)CO)CC(=O)O1 (stereo not given in full)	16 µM	18 µM	36 µM	36 µM	33 µM	22 µM	32 µM	34 µM
C[C@H]1CCC/C=C/[C@@H]2C[C@H](OC(=O)CCCC(=O)O)C[C@H]2[C@H](O)/C=C/C(=O)O1		30 µM	11 µM	21 µM	33 µM	20 µM	22 µM	32 µM
C[C@H]1CCC/C=C/[C@@H]2C[C@H](OC(=O)CCC(=O)O)C[C@H]2[C@H](O)/C=C/C(=O)O1	1.9 µM	6.8 µM		17 µM	3.4 µM	3.3 µM		
C[C@H]1CCC/C=C/[C@@H]2C[C@H](O)C[C@H]2[C@H](O)C(O)C(O)C(=O)O1 (stereo not given in full)	1.6 µM	6.7 µM	3.8 µM	3.4 µM	5 µM	2.4 µM	0.68 µM	2.7 µM
C[C@H]1CCC/C=C/[C@@H]2C[C@H](OC(=O)CCC(=O)O)C[C@H]2[C@H](OC(=O)CCC(=O)O)/C=C/C(=O)O1	> 100 µM	> 100 µM	> 100 µM	> 100 µM	> 100 µM	> 100 µM	> 100 µM	> 100 µM
C[C@H]1CCC/C=C/[C@@H]2C[C@H](O)C[C@H]2[C@H](O)[C@H](SCCN)CC(=O)O1	2.7 µM		3.3 µM	3.5 µM	3.9 µM	2.2 µM	4.9 µM	
C[C@H]1CCC/C=C/[C@@H]2C[C@H](O)C[C@H]2[C@H](O)[C@H](Sc2ccc(O)cc2)CC(=O)O1	4.8 µM	6.3 µM	3.3 µM	2.5 µM	3.2 µM	2.4 µM	5.1 µM	4.4 µM
C[C@H]1CCC/C=C/[C@@H]2C[C@H](O)C[C@H]2[C@H](O)[C@H]([S+]([O-])CCN)CC(=O)O1 (stereo not given in full)	0.021 µM	0.17 µM	0.055 µM	0.086 µM	0.15 µM	0.082 µM	0.02 µM	0.12 µM
C[C@H]1CCC/C=C/[C@@H]2C[C@H](O)C[C@H]2[C@H](O)[C@H]([S+]([O-])CCO)CC(=O)O1 (stereo not given in full)	0.064 µM	0.26 µM	0.09 µM	0.21 µM	0.29 µM	0.19 µM	0.058 µM	0.65 µM
C[C@H]1CCC/C=C/[C@@H]2C[C@H](O)C[C@H]2[C@H](O)[C@H](SCCN(C)C)CC(=O)O1	0.43 µM	2.4 µM	0.5 µM	0.75 µM	0.54 µM	0.54 µM	0.39 µM	1.4 µM
C[C@H]1CCC/C=C/[C@@H]2C[C@H](O)C[C@H]2[C@H](O)[C@H]([S+]([O-])c2ccc(O)cc2)CC(=O)O1 (stereo not given in full)	0.03 µM	0.118 µM	0.042 µM	0.026 µM	0.088 µM	0.025 µM	0.017 µM	0.05 µM
C[C@H]1CCC/C=C/[C@@H]2C[C@H](O)C[C@H]2[C@H](O)[C@H]([S+]([O-])CC(N)C(=O)O)CC(=O)O1 (stereo not given in full)	0.038 µM	0.43 µM	0.05 µM	0.089 µM	0.7 µM	0.05 µM	0.039 µM	0.16 µM
C[C@H]1CCC/C=C/[C@@H]2C[C@H](O)C[C@H]2[C@H](O)[C@H]([S+]([O-])CCN(C)C)CC(=O)O1 (stereo not given in full)	0.071 µM	0.48 µM	0.41 µM	0.28 µM	0.35 µM	0.14 µM	0.3 µM	0.15 µM
C[C@H]1CCC/C=C/[C@@H]2C[C@H](OC(=O)CCCC(=O)O)C[C@H]2[C@H](OC(=O)CCCC(=O)O)/C=C/C(=O)O1	> 100 µM	> 100 µM	> 100 µM	> 100 µM	> 100 µM	> 100 µM	> 100 µM	> 100 µM
C[C@H]1CCC/C=C/[C@@H]2C[C@H](O)C[C@H]2[C@H](O)[C@H](SCCO)CC(=O)O1	40 µM	30 µM	34 µM	19 µM	34 µM	27 µM	23 µM	33 µM
